Data published in ChEMBL document CHEMBL1154842, “Synthesis, radiolabeling, and biological evaluation of (R)- and (S)-2-amino-3-[(18)F]fluoro-2-methylpropanoic acid (FAMP) and (R)- and (S)-3-[(18)F]fluoro-2-methyl-2-N-(methylamino)propanoic acid (NMeFAMP) as potential PET radioligands for imaging brain tumors” (J Med Chem, 2010).

How the values were obtained:
Blood [1] = assay: Biodistribution in blood of Fischer 344 rat bearing rat 9L cells at 20 uCi, iv after 60 mins; format: ADME, organism-based; conditions: in vivo, 1 h
Method in brief: (§1)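 Male Fischer 344 rats (200–250 g) carrying intracranial 9L gliosarcoma (5×10^4 cells implanted stereotactically, 10–12 days growth), under ketamine:xylazine anaesthesia. About 20 μCi tracer in 0.5 mL sterile saline given via tail-vein catheter. Groups of 4–5 were killed by intracardiac KCl at 15 (NMeFAMP only), 30, 60 or 120 min. Tissues were weighed and gamma-counted, decay-corrected, and reported as %ID/g, mean ± SD.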

Heart [2] = assay: Biodistribution in heart of Fischer 344 rat bearing rat 9L cells at 20 uCi, iv after 60 mins; format: ADME, organism-based; conditions: in vivo, 1 h; method in brief: as §1
[3] = Ratio of drug level from tumor to brain of Fischer 344 rat bearing rat 9L cells at 20 uCi, iv after 60 mins; conditions: in vivo, 1 h
Lung [4] = assay: Biodistribution in lung of Fischer 344 rat bearing rat 9L cells at 20 uCi, iv after 120 mins; format: ADME, organism-based; conditions: in vivo, 2 h; method in brief: as §1
Liver [5] = assay: Biodistribution in liver of Fischer 344 rat bearing rat 9L cells at 20 uCi, iv after 15 mins; format: ADME, organism-based; conditions: in vivo, 0.25 h; method in brief: as §1
Bone [6] = assay: Biodistribution in bone of Fischer 344 rat bearing rat 9L cells at 20 uCi, iv after 30 mins; format: ADME, organism-based, Bone element; conditions: in vivo, 0.5 h; method in brief: as §1
Brain [7] = assay: Biodistribution in brain of Fischer 344 rat bearing rat 9L cells at 20 uCi, iv after 30 mins; conditions: in vivo, 0.5 h
Muscle tissue [8] = assay: Biodistribution in muscle of Fischer 344 rat bearing rat 9L cells at 20 uCi, iv after 120 mins; format: ADME, organism-based; conditions: in vivo, 2 h; method in brief: as §1
Bone [9] = assay: Biodistribution in bone of Fischer 344 rat bearing rat 9L cells at 20 uCi, iv after 60 mins; format: ADME, organism-based, Bone element; conditions: in vivo, 1 h; method in brief: as §1
Heart [10] = assay: Biodistribution in heart of Fischer 344 rat bearing rat 9L cells at 20 uCi, iv after 30 mins; format: ADME, organism-based; conditions: in vivo, 0.5 h; method in brief: as §1
Blood [11] = assay: Biodistribution in blood of Fischer 344 rat bearing rat 9L cells at 20 uCi, iv after 120 mins; format: ADME, organism-based; conditions: in vivo, 2 h; method in brief: as §1
Muscle tissue [12] = assay: Biodistribution in muscle of Fischer 344 rat bearing rat 9L cells at 20 uCi, iv after 30 mins; format: ADME, organism-based; conditions: in vivo, 0.5 h; method in brief: as §1
Heart [13] = assay: Biodistribution in heart of Fischer 344 rat bearing rat 9L cells at 20 uCi, iv after 120 mins; format: ADME, organism-based; conditions: in vivo, 2 h; method in brief: as §1
Lung [14] = assay: Biodistribution in lung of Fischer 344 rat bearing rat 9L cells at 20 uCi, iv after 15 mins; format: ADME, organism-based; conditions: in vivo, 0.25 h; method in brief: as §1
Liver [15] = assay: Biodistribution in liver of Fischer 344 rat bearing rat 9L cells at 20 uCi, iv after 60 mins; format: ADME, organism-based; conditions: in vivo, 1 h; method in brief: as §1
[16] = Biodistribution in testis of Fischer 344 rat bearing rat 9L cells at 20 uCi, iv after 60 mins; format: ADME, organism-based; conditions: in vivo, 1 h; method in brief: as §1
Kidney [17] = assay: Biodistribution in kidney of Fischer 344 rat bearing rat 9L cells at 20 uCi, iv after 120 mins; format: ADME, organism-based; conditions: in vivo, 2 h; method in brief: as §1
[18] = Biodistribution in tumor of Fischer 344 rat bearing rat 9L cells at 20 uCi, iv after 30 mins; format: ADME, organism-based, Neoplasm; conditions: in vivo, 0.5 h; method in brief: as §1
Heart [19] = assay: Biodistribution in heart of Fischer 344 rat bearing rat 9L cells at 20 uCi, iv after 15 mins; format: ADME, organism-based; conditions: in vivo, 0.25 h; method in brief: as §1
Blood [20] = assay: Biodistribution in blood of Fischer 344 rat bearing rat 9L cells at 20 uCi, iv after 30 mins; format: ADME, organism-based; conditions: in vivo, 0.5 h; method in brief: as §1
Kidney [21] = assay: Biodistribution in kidney of Fischer 344 rat bearing rat 9L cells at 20 uCi, iv after 30 mins; format: ADME, organism-based; conditions: in vivo, 0.5 h; method in brief: as §1
Brain [22] = assay: Biodistribution in brain of Fischer 344 rat bearing rat 9L cells at 20 uCi, iv after 15 mins; format: ADME, organism-based; conditions: in vivo, 0.25 h; method in brief: as §1
Muscle tissue [23] = assay: Biodistribution in muscle of Fischer 344 rat bearing rat 9L cells at 20 uCi, iv after 15 mins; format: ADME, organism-based; conditions: in vivo, 0.25 h; method in brief: as §1
Spleen [24] = assay: Biodistribution in spleen of Fischer 344 rat bearing rat 9L cells at 20 uCi, iv after 30 mins; format: ADME, organism-based; conditions: in vivo, 0.5 h; method in brief: as §1
Liver [25] = assay: Biodistribution in liver of Fischer 344 rat bearing rat 9L cells at 20 uCi, iv after 120 mins; format: ADME, organism-based; conditions: in vivo, 2 h; method in brief: as §1
Pancreas [26] = assay: Biodistribution in pancreas of Fischer 344 rat bearing rat 9L cells at 20 uCi, iv after 120 mins; format: ADME, organism-based; conditions: in vivo, 2 h; method in brief: as §1
Spleen [27] = assay: Biodistribution in spleen of Fischer 344 rat bearing rat 9L cells at 20 uCi, iv after 60 mins; format: ADME, organism-based; conditions: in vivo, 1 h; method in brief: as §1
Lung [28] = assay: Biodistribution in lung of Fischer 344 rat bearing rat 9L cells at 20 uCi, iv after 30 mins; format: ADME, organism-based; conditions: in vivo, 0.5 h; method in brief: as §1
Kidney [29] = assay: Biodistribution in kidney of Fischer 344 rat bearing rat 9L cells at 20 uCi, iv after 60 mins; format: ADME, organism-based; conditions: in vivo, 1 h; method in brief: as §1
Lung [30] = assay: Biodistribution in lung of Fischer 344 rat bearing rat 9L cells at 20 uCi, iv after 60 mins; format: ADME, organism-based; conditions: in vivo, 1 h; method in brief: as §1
[31] = rat, in vivo, iv, 1 h
Bone [32] = assay: Biodistribution in bone of Fischer 344 rat bearing rat 9L cells at 20 uCi, iv after 15 mins; format: ADME, organism-based, Bone element; conditions: in vivo, 0.25 h; method in brief: as §1
[33] = Biodistribution in testis of Fischer 344 rat bearing rat 9L cells at 20 uCi, iv after 15 mins; format: ADME, organism-based; conditions: in vivo, 0.25 h; method in brief: as §1
[34] = rat, in vivo, iv, 1 h; remark: listed apart in the source
Blood [35] = assay: Biodistribution in blood of Fischer 344 rat bearing rat 9L cells at 20 uCi, iv after 15 mins; format: ADME, organism-based; conditions: in vivo, 0.25 h; method in brief: as §1
Pancreas [36] = assay: Biodistribution in pancreas of Fischer 344 rat bearing rat 9L cells at 20 uCi, iv after 15 mins; format: ADME, organism-based; conditions: in vivo, 0.25 h; method in brief: as §1
Brain [37] = assay: Biodistribution in brain of Fischer 344 rat bearing rat 9L cells at 20 uCi, iv after 30 mins; format: ADME, organism-based; conditions: in vivo, 0.5 h; method in brief: as §1
Kidney [38] = assay: Biodistribution in kidney of Fischer 344 rat bearing rat 9L cells at 20 uCi, iv after 15 mins; format: ADME, organism-based; conditions: in vivo, 0.25 h; method in brief: as §1
Spleen [39] = assay: Biodistribution in spleen of Fischer 344 rat bearing rat 9L cells at 20 uCi, iv after 120 mins; format: ADME, organism-based; conditions: in vivo, 2 h; method in brief: as §1
Bone [40] = assay: Biodistribution in bone of Fischer 344 rat bearing rat 9L cells at 20 uCi, iv after 120 mins; format: ADME, organism-based, Bone element; conditions: in vivo, 2 h; method in brief: as §1
Pancreas [41] = assay: Biodistribution in pancreas of Fischer 344 rat bearing rat 9L cells at 20 uCi, iv after 60 mins; format: ADME, organism-based; conditions: in vivo, 1 h; method in brief: as §1
[42] = Biodistribution in testis of Fischer 344 rat bearing rat 9L cells at 20 uCi, iv after 120 mins; format: ADME, organism-based; conditions: in vivo, 2 h; method in brief: as §1
Muscle tissue [43] = assay: Biodistribution in muscle of Fischer 344 rat bearing rat 9L cells at 20 uCi, iv after 60 mins; format: ADME, organism-based; conditions: in vivo, 1 h; method in brief: as §1
Pancreas [44] = assay: Biodistribution in pancreas of Fischer 344 rat bearing rat 9L cells at 20 uCi, iv after 30 mins; format: ADME, organism-based; conditions: in vivo, 0.5 h; method in brief: as §1
Brain [45] = assay: Biodistribution in brain of Fischer 344 rat bearing rat 9L cells at 20 uCi, iv after 15 mins; conditions: in vivo
[46] = Biodistribution in testis of Fischer 344 rat bearing rat 9L cells at 20 uCi, iv after 30 mins; format: ADME, organism-based; conditions: in vivo, 0.5 h; method in brief: as §1
Liver [47] = assay: Biodistribution in liver of Fischer 344 rat bearing rat 9L cells at 20 uCi, iv after 30 mins; format: ADME, organism-based; conditions: in vivo, 0.5 h; method in brief: as §1
Spleen [48] = assay: Biodistribution in spleen of Fischer 344 rat bearing rat 9L cells at 20 uCi, iv after 15 mins; format: ADME, organism-based; conditions: in vivo, 0.25 h; method in brief: as §1
[49] = Ratio of drug level from tumor to brain of Fischer 344 rat bearing rat 9L cells at 20 uCi, iv after 120 mins; format: ADME, organism-based; conditions: in vivo, 2 h

`CN[C@@](C)(C[18F])C(=O)O.Cl` gave a Drug uptake (Blood [1]) of 0.24 % ID/g, a Drug uptake (Heart [2]) of 0.24 % ID/g and a Ratio [3] of 58.2. It also gave a Drug uptake (Lung [4]) of 0.25 % ID/g, a Drug uptake (Liver [5]) of 0.6 % ID/g and a Drug uptake (Bone [6]) of 0.48 % ID/g. The Drug uptake (Brain [7]) was 0.04 % ID/g, the Drug uptake (Muscle tissue [8]) was 0.22 % ID/g and the Drug uptake (Bone [9]) was 0.51 % ID/g. The Drug uptake (Heart [10]) was 0.23 % ID/g, the Drug uptake (Blood [11]) was 0.14 % ID/g and the Drug uptake (Muscle tissue [12]) was 0.23 % ID/g. For the same molecule, the Drug uptake (Heart [13]) was 0.22 % ID/g, the Drug uptake (Lung [14]) was 0.79 % ID/g and the Drug uptake (Liver [15]) was 0.52 % ID/g. For the same molecule, the Drug uptake [16] was 0.15 % ID/g, the Drug uptake (Kidney [17]) was 2.45 % ID/g and the Ratio [18] was 53.2. For the same molecule, the Drug uptake (Heart [19]) was 0.55 % ID/g, the Drug uptake (Blood [20]) was 0.32 % ID/g and the Drug uptake (Kidney [21]) was 8.91 % ID/g. For the same molecule, the Drug uptake (Brain [22]) was 0.06 % ID/g, the Drug uptake (Muscle tissue [23]) was 0.27 % ID/g and the Drug uptake (Spleen [24]) was 0.63 % ID/g. It also gave a Drug uptake (Liver [25]) of 0.4 % ID/g, a Drug uptake (Pancreas [26]) of 3.39 % ID/g and a Drug uptake (Spleen [27]) of 0.59 % ID/g. The Drug uptake (Lung [28]) was 0.36 % ID/g, the Drug uptake (Kidney [29]) was 4.44 % ID/g and the Drug uptake (Lung [30]) was 0.38 % ID/g. The Drug uptake [31] was 2.64 % ID/g, the Drug uptake (Bone [32]) was 0.51 % ID/g and the Drug uptake [33] was 0.19 % ID/g. The Drug uptake [34] was 0.05 % ID/g, the Drug uptake (Blood [35]) was 0.41 % ID/g and the Drug uptake (Pancreas [36]) was 2.25 % ID/g. For the same molecule, the Drug uptake (Brain [37]) was 0.04 % ID/g, the Drug uptake (Kidney [38]) was 9.22 % ID/g and the Drug uptake (Spleen [39]) was 0.62 % ID/g. For the same molecule, the Drug uptake (Bone [40]) was 0.44 % ID/g, the Drug uptake (Pancreas [41]) was 3.41 % ID/g and the Drug uptake [42] was 0.16 % ID/g. For the same molecule, the Drug uptake (Muscle tissue [43]) was 0.2 % ID/g, the Drug uptake (Pancreas [44]) was 2.72 % ID/g and the Ratio (Brain [45]) was 25. The Drug uptake [46] was 0.15 % ID/g, the Drug uptake (Liver [47]) was 0.61 % ID/g and the Drug uptake (Spleen [48]) was 0.57 % ID/g. For the same molecule, the Ratio [49] was 115.4.
